From ChEMBL document CHEMBL1149195, “N,N-dialkyl-2-phenylindol-3-ylglyoxylamides. A new class of potent and selective ligands at the peripheral benzodiazepine receptor” (J Med Chem, 2004)

Target: Translocator protein (Rattus norvegicus, UniProt P16257)
Assay: Binding affinity to peripheral benzodiazepine receptors using [3H]-PK11195 radioligand in rat kidney mitochondrial membrane
Assay type: cell membranes

Translocator protein, sequence (P16257 whole entry, looked up): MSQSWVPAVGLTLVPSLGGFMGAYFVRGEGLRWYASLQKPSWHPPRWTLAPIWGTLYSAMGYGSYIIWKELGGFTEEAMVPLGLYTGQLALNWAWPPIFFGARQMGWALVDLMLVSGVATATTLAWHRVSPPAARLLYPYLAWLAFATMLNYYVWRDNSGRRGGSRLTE

Row | Compound | Ki [nM]
1 | CCCCCN(CCCCC)C(=O)C(=O)c1c(-c2ccccc2)[nH]c2ccccc12 | 16
2 | CCCNC(=O)C(=O)c1c(-c2ccccc2)[nH]c2ccccc12 | 815
3 | CCCCNC(=O)C(=O)c1c(-c2ccccc2)[nH]c2ccccc12 | 1170
4 | CCCN(CCC)C(=O)C(=O)c1c(-c2ccc(F)cc2)[nH]c2ccccc12 | 4.28
5 | CCCCN(CCCC)C(=O)C(=O)c1c(-c2ccccc2)[nH]c2ccc(Cl)cc12 | 4.91
6 | CCCCN(CCCC)C(=O)C(=O)c1c(-c2ccc(Cl)cc2)[nH]c2ccccc12 | 1
7 | CCCN(CCC)C(=O)C(=O)c1c(-c2ccccc2)[nH]c2ccc(Cl)cc12 | 2.8
8 | CCCCN(CCCC)C(=O)C(=O)c1c(-c2ccc(C)cc2)[nH]c2ccccc12 | 3.8
9 | CCN(CC)C(=O)C(=O)c1c(-c2ccccc2)[nH]c2ccccc12 | 43
10 | CCCCN(CCCC)C(=O)C(=O)c1c(-c2ccc(Cl)cc2)[nH]c2ccc(Cl)cc12 | 1.9
11 | CCCCCCN(CCCCCC)C(=O)C(=O)c1c(-c2ccc(Cl)cc2)[nH]c2ccccc12 | 0.55
12 | CCCCCCN(CCCCCC)C(=O)C(=O)c1c(-c2ccc(C)cc2)[nH]c2ccccc12 | 1.6
13 | O=C(C(=O)N1CCCCCC1)c1c(-c2ccccc2)[nH]c2ccccc12 | 33
14 | CCCN(CCC)C(=O)C(=O)c1c(-c2ccc(Cl)cc2)[nH]c2ccc(Cl)cc12 | 0.62
15 | CC(C)N(C(=O)C(=O)c1c(-c2ccccc2)[nH]c2ccccc12)C(C)C | 103
16 | CCCCN(CCCC)C(=O)C(=O)c1c(-c2ccccc2)[nH]c2ccccc12 | 7.5
17 | CCCCCCN(CCCCCC)C(=O)C(=O)c1c(-c2ccccc2)[nH]c2ccc(Cl)cc12 | 58.4
18 | CCCN(CCC)C(=O)Cc1c(-c2ccc(Cl)cc2)nc2ccc(Cl)cn12 [ALPIDEM] | 7
19 | O=C(C(=O)N1CCCCC1)c1c(-c2ccccc2)[nH]c2ccccc12 | 665
20 | O=C(C(=O)N1CCCC1)c1c(-c2ccccc2)[nH]c2ccccc12 | 2400
21 | CCCCCCN(CCCCCC)C(=O)C(=O)c1c(-c2ccc(Cl)cc2)[nH]c2ccc(Cl)cc12 | 5.8
22 | CCCN(CCC)C(=O)C(=O)c1c(-c2ccc(Cl)cc2)[nH]c2ccccc12 | 4.65
23 | CCCCCCN(CCCCCC)C(=O)C(=O)c1c(-c2ccc(F)cc2)[nH]c2ccccc12 | 0.37
24 | CCC(C)N(C(=O)C(=O)c1c(-c2ccccc2)[nH]c2ccccc12)C(C)CC (stereo unspecified) | 17

Target: GABA-A receptor; anion channel (Rattus norvegicus) (UniProt O09028+P15431+P18506+P18508+P19969+P20236+P23574+P23576+P28471+P28473+P30191+P62813+P63079+P63138+Q91ZM7+Q9ES14)
Assay: Percent inhibition of rat benzodiazepine receptor assayed using [3H]-flumazenil radioligand at 10 um concentration
Assay type: protein-complex assay
Method in brief: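 Displacement of [3H]flumazenil specific binding in rat brain membranes by test compound at fixed 10 µM; percent inhibition as mean ± SEM of five determinations.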

Row | Compound | inhibition [%]
25 | CCCCCN(CCCCC)C(=O)C(=O)c1c(-c2ccccc2)[nH]c2ccccc12 | 3
26 | CCCCNC(=O)C(=O)c1c(-c2ccccc2)[nH]c2ccccc12 | 12
27 | CCCN(CCC)C(=O)C(=O)c1c(-c2ccc(F)cc2)[nH]c2ccccc12 | 4
28 | CCCCCCN(CCCCCC)C(=O)C(=O)c1c(-c2ccccc2)[nH]c2ccccc12 | 10
29 | CCCCN(CCCC)C(=O)C(=O)c1c(-c2ccccc2)[nH]c2ccc(Cl)cc12 | 13
30 | CCCCN(CCCC)C(=O)C(=O)c1c(-c2ccc(Cl)cc2)[nH]c2ccccc12 | 0
31 | CCCN(CCC)C(=O)C(=O)c1c(-c2ccccc2)[nH]c2ccccc12 | 16
32 | CCCCN(CCCC)C(=O)C(=O)c1c(-c2ccc(F)cc2)[nH]c2ccccc12 | 0
33 | CCCN(CCC)C(=O)C(=O)c1c(-c2ccccc2)[nH]c2ccc(Cl)cc12 | 10
34 | CCCCN(CCCC)C(=O)C(=O)c1c(-c2ccc(C)cc2)[nH]c2ccccc12 | 11
35 | CCN(CC)C(=O)C(=O)c1c(-c2ccccc2)[nH]c2ccccc12 | 6
36 | CCCCN(CCCC)C(=O)C(=O)c1c(-c2ccc(Cl)cc2)[nH]c2ccc(Cl)cc12 | 0
37 | CCCCCCN(CCCCCC)C(=O)C(=O)c1c(-c2ccc(Cl)cc2)[nH]c2ccccc12 | 4
38 | CCCCCCN(CCCCCC)C(=O)C(=O)c1c(-c2ccc(C)cc2)[nH]c2ccccc12 | 6
39 | O=C(C(=O)N1CCCCCC1)c1c(-c2ccccc2)[nH]c2ccccc12 | 5
40 | CCCN(CCC)C(=O)C(=O)c1c(-c2ccc(Cl)cc2)[nH]c2ccc(Cl)cc12 | 5
41 | CC(C)N(C(=O)C(=O)c1c(-c2ccccc2)[nH]c2ccccc12)C(C)C | 4
42 | CCCCN(CCCC)C(=O)C(=O)c1c(-c2ccccc2)[nH]c2ccccc12 | 3
43 | CCCCCCN(CCCCCC)C(=O)C(=O)c1c(-c2ccccc2)[nH]c2ccc(Cl)cc12 | 3
44 | CCCN(CCC)C(=O)Cc1c(-c2ccc(Cl)cc2)nc2ccc(Cl)cn12 [ALPIDEM] | 28
45 | O=C(C(=O)N1CCCCC1)c1c(-c2ccccc2)[nH]c2ccccc12 | 3
46 | O=C(C(=O)N1CCCC1)c1c(-c2ccccc2)[nH]c2ccccc12 | 4
47 | CCCCCCN(CCCCCC)C(=O)C(=O)c1c(-c2ccc(Cl)cc2)[nH]c2ccc(Cl)cc12 | 3
48 | CCCN(CCC)C(=O)C(=O)c1c(-c2ccc(Cl)cc2)[nH]c2ccccc12 | 14
49 | CCCN(CCC)C(=O)C(=O)c1c(-c2ccc(C)cc2)[nH]c2ccccc12 | 7
50 | CCCCCCN(CCCCCC)C(=O)C(=O)c1c(-c2ccc(F)cc2)[nH]c2ccccc12 | 0
51 | CCC(C)N(C(=O)C(=O)c1c(-c2ccccc2)[nH]c2ccccc12)C(C)CC (stereo unspecified) | 5

Target: T1, Cholesterol side-chain cleavage enzyme, mitochondrial (Rattus norvegicus, UniProt P14137)
T1 sequence (P14137 whole entry): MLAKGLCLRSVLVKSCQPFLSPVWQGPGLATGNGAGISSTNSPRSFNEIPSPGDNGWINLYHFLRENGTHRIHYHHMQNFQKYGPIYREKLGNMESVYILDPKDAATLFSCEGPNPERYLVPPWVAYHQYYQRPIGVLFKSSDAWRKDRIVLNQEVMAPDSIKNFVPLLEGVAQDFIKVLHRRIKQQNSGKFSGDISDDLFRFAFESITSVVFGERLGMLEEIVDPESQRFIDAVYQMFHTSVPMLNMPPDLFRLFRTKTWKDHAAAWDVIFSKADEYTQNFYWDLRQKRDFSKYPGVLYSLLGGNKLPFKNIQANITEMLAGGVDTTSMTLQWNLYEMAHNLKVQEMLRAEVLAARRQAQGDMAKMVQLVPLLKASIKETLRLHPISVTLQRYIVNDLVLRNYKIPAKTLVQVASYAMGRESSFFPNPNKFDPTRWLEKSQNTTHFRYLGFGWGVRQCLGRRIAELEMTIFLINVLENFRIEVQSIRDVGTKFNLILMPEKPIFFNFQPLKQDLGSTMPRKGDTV
Assay: Stimulation of pregnenolone formation from rat C6 glioma cells
Assay type: functional, cell-based
Set-up: concentration or dose not given beside the values
Method in brief: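 Rat C6 glioma cells exposed to compound for 2 h at 37 °C; pregnenolone measured by radioimmunoassay and expressed as % increase over control; mean ± SEM of at least three determinations.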

Row | Compound | Activity [%]
52 | CCCCCN(CCCCC)C(=O)C(=O)c1c(-c2ccccc2)[nH]c2ccccc12 | 35
53 | CCCN(CCC)C(=O)C(=O)c1c(-c2ccc(F)cc2)[nH]c2ccccc12 | 20
54 | CCCCCCN(CCCCCC)C(=O)C(=O)c1c(-c2ccccc2)[nH]c2ccccc12 | 30
55 | CCCCN(CCCC)C(=O)C(=O)c1c(-c2ccccc2)[nH]c2ccc(Cl)cc12 | 5
56 | CCCCN(CCCC)C(=O)C(=O)c1c(-c2ccc(Cl)cc2)[nH]c2ccccc12 | 55
57 | CCCN(CCC)C(=O)C(=O)c1c(-c2ccccc2)[nH]c2ccccc12 | 8
58 | CCCCN(CCCC)C(=O)C(=O)c1c(-c2ccc(F)cc2)[nH]c2ccccc12 | 26
59 | CCCN(CCC)C(=O)C(=O)c1c(-c2ccccc2)[nH]c2ccc(Cl)cc12 | 10
60 | CCCCN(CCCC)C(=O)C(=O)c1c(-c2ccc(C)cc2)[nH]c2ccccc12 | 58
61 | CCCCN(CCCC)C(=O)C(=O)c1c(-c2ccc(Cl)cc2)[nH]c2ccc(Cl)cc12 | 147
62 | CCCCCCN(CCCCCC)C(=O)C(=O)c1c(-c2ccc(Cl)cc2)[nH]c2ccccc12 | 109
63 | CCCCCCN(CCCCCC)C(=O)C(=O)c1c(-c2ccc(C)cc2)[nH]c2ccccc12 | 77
64 | CCCN(CCC)C(=O)C(=O)c1c(-c2ccc(Cl)cc2)[nH]c2ccc(Cl)cc12 | 49
65 | CCCCN(CCCC)C(=O)C(=O)c1c(-c2ccccc2)[nH]c2ccccc12 | 23
66 | CCCCCCN(CCCCCC)C(=O)C(=O)c1c(-c2ccccc2)[nH]c2ccc(Cl)cc12 | 31
67 | CCCCCCN(CCCCCC)C(=O)C(=O)c1c(-c2ccc(Cl)cc2)[nH]c2ccc(Cl)cc12 | 166
68 | CCCN(CCC)C(=O)C(=O)c1c(-c2ccc(Cl)cc2)[nH]c2ccccc12 | 40
69 | CCCN(CCC)C(=O)C(=O)c1c(-c2ccc(C)cc2)[nH]c2ccccc12 | 148
70 | CCCCCCN(CCCCCC)C(=O)C(=O)c1c(-c2ccc(F)cc2)[nH]c2ccccc12 | 62
71 | CCC(C)N(C(=O)C(=O)c1c(-c2ccccc2)[nH]c2ccccc12)C(C)CC (stereo unspecified) | 10
